From ChEMBL document CHEMBL1153046, “Synthesis and antitumor activity of substituted triazolo[4,3-a]pyrimidin-6-sulfonamide with an incorporated thiazolidinone moiety” (2009)

Tests used:
Format in all cases: functional
MOLT-4 = assay: Growth inhibition of human MOLT4 cells after 48 hrs by sulforhodamine B assay; settings: MOLT-4, 48 h
Summary of the method: (§1)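 NCI 60-cell-line panel. Cells are grown in RPMI1640 with 5% fetal calf serum and 2 mM L-glutamine, seeded at a density set by growth characteristics, and preincubated 24 h. Compound is tested at a minimum of five concentrations at 10-fold dilution, with 48 h continuous exposure. Viability is read by sulforhodamine B protein assay. GI50, TGI and LC50 come from dose-response curves.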

[1] = Growth inhibition of human […] cells after 48 hrs by sulforhodamine B assay; summary of the method: as §1
SR = assay: Growth inhibition of human SR cells after 48 hrs by sulforhodamine B assay
Summary of the method: (§2)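 NCI 60-cell-line panel (nine cancer types), with cells grown in RPMI1640 plus 5% fetal calf serum and 2 mM L-glutamine. Cells are seeded at a density that depends on the line and preincubated 24 h. Compounds are then applied at a minimum of five 10-fold dilutions over a 5-log range with 48 h continuous exposure. Viability is read by SRB protein assay, and GI50 is derived from dose-response curves in units of 10^-5 M.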

A549 = assay: Growth inhibition of human A549 cells after 48 hrs by sulforhodamine B assay; settings: A549, 48 h; summary of the method: as §1
NCI-H23 = assay: Growth inhibition of human NCI-H23 cells after 48 hrs by sulforhodamine B assay; settings: NCI-H23, 48 h; summary of the method: as §1
NCI-H322M = assay: Growth inhibition of human NCI-H322M cells after 48 hrs by sulforhodamine B assay; summary of the method: as §1
NCI-H460 [2] = assay: Growth inhibition of human NCI-H460 cells after 48 hrs by sulforhodamine B assay; settings: NCI-H460, 48 h; summary of the method: as §1
NCI-H522 = assay: Growth inhibition of human NCI-H522 cells after 48 hrs by sulforhodamine B assay; settings: NCI-H522, 48 h; summary of the method: as §1
COLO 205 = assay: Growth inhibition of human COLO205 cells after 48 hrs by sulforhodamine B assay; settings: COLO 205, 48 h; summary of the method: as §1
HCC 2998 = assay: Growth inhibition of human HCC2998 cells after 48 hrs by sulforhodamine B assay; settings: HCC 2998, 48 h; summary of the method: as §1
HT-29 = assay: Growth inhibition of human HT-29 cells after 48 hrs by sulforhodamine B assay; settings: HT-29, 48 h; summary of the method: as §1
KM12 = assay: Growth inhibition of human KM12 cells after 48 hrs by sulforhodamine B assay; settings: KM12, 48 h; summary of the method: as §1
SF-539 = assay: Growth inhibition of human SF539 cells after 48 hrs by sulforhodamine B assay; settings: SF-539, 48 h; summary of the method: as §1
SNB-19 = assay: Growth inhibition of human SNB19 cells after 48 hrs by sulforhodamine B assay; settings: SNB-19, 48 h; summary of the method: as §2
SK-MEL-28 = assay: Growth inhibition of human SK-MEL-28 cells after 48 hrs by sulforhodamine B assay; settings: SK-MEL-28, 48 h; summary of the method: as §1
UACC-257 = assay: Growth inhibition of human UACC257 cells after 48 hrs by sulforhodamine B assay; settings: UACC-257, 48 h; summary of the method: as §2
OVCAR-3 = assay: Growth inhibition of human OVCAR-3 cells after 48 hrs by sulforhodamine B assay; settings: OVCAR-3, 48 h; summary of the method: as §1
OVCAR-4 = assay: Growth inhibition of human OVCAR4 cells after 48 hrs by sulforhodamine B assay; settings: OVCAR-4, 48 h; summary of the method: as §1
OVCAR-5 = assay: Growth inhibition of human OVCAR5 cells after 48 hrs by sulforhodamine B assay; settings: OVCAR-5, 48 h; summary of the method: as §1
786-0 = assay: Growth inhibition of human 786-0 cells after 48 hrs by sulforhodamine B assay; settings: 786-0, 48 h; summary of the method: as §1
A498 = assay: Growth inhibition of human A498 cells after 48 hrs by sulforhodamine B assay; settings: A498, 48 h; summary of the method: as §1
CAKI-1 = assay: Growth inhibition of human Caki1 cells after 48 hrs by sulforhodamine B assay; settings: CAKI-1, 48 h; summary of the method: as §1
TK-10 = assay: Growth inhibition of human TK10 cells after 48 hrs by sulforhodamine B assay; settings: TK-10, 48 h; summary of the method: as §2
NCI-H460 [3] = assay: Antiproliferative activity against human NCI-H460 cells assessed as cell growth at 100 uM after 48 hrs by alamar blue assay; settings: NCI-H460, 48 h, read-out: Activity
Summary of the method: (§3)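 NCI three-cell-line primary screen. Cells are seeded and preincubated in microtiter plates. Compound is added at a single 10^-4 M concentration and cultures are incubated 48 h. The end-point is read with alamar blue. Results are given as percent growth relative to untreated control cells.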

SF-268 = assay: Antiproliferative activity against human SF268 cells assessed as cell growth at 100 uM after 48 hrs by alamar blue assay; settings: SF-268, 48 h, read-out: Activity; summary of the method: as §3
CCRF-CEM = assay: Growth inhibition of human CCRF-CEM cells after 48 hrs by sulforhodamine B assay; summary of the method: as §1
PC-3 = assay: Growth inhibition of human PC3 cells after 48 hrs by sulforhodamine B assay; settings: PC-3, 48 h; summary of the method: as §1
DU-145 = assay: Growth inhibition of human DU145 cells after 48 hrs by sulforhodamine B assay; settings: DU-145, 48 h; summary of the method: as §1
MCF7 = assay: Growth inhibition of human MCF7 cells after 48 hrs by sulforhodamine B assay; settings: MCF7, 48 h; summary of the method: as §1
MDA-MB-435 = assay: Growth inhibition of human MDA-MB-435 cells after 48 hrs by sulforhodamine B assay; settings: MDA-MB-435, 48 h; summary of the method: as §1
BT-549 = assay: Growth inhibition of human BT549 cells after 48 hrs by sulforhodamine B assay; settings: BT-549, 48 h; summary of the method: as §1
[4] = read-out: LC50 (the source's name)

COc1ccc(/C=N/c2nc3[nH]nc(C)n3c(=O)c2S(=O)(=O)NN2C(=O)C(CN3CCN(C)CC3)SC2c2cccs2)cc1 (stereo not drawn)
GI50 (MOLT-4): 2.88 µM | TGI (MOLT-4): 18.3 µM | CC50 (MOLT-4; [4]): > 100 µM | GI50 [1]: 2.56 µM | TGI [1]: 8.21 µM | CC50 [1, 4]: > 100 µM | GI50 (SR): 0.79 µM | LC50 (concentration killing 50% of cells) (SR): 13.1 µM | TGI (SR): 3.03 µM | GI50 (A549): 3.65 µM | TGI (A549): > 100 µM | GI50 (NCI-H23): 1.16 µM | TGI (NCI-H23): 9.11 µM | GI50 (NCI-H322M): 8.18 µM | TGI (NCI-H322M): > 100 µM | GI50 (NCI-H460 [2]): 8.2 µM | TGI (NCI-H460 [2]): > 100 µM | GI50 (NCI-H522): 2.63 µM | TGI (NCI-H522): 13.3 µM | GI50 (COLO 205): 5.29 µM | TGI (COLO 205): 21 µM | GI50 (HCC 2998): 1.34 µM | LC50 (HCC 2998): > 100 µM | TGI (HCC 2998): 16.8 µM | GI50 (HT-29): 1.96 µM | GI50 (KM12): 3.02 µM | GI50 (SF-539): 1.77 µM | LC50 (SF-539): > 100 µM | TGI (SF-539): 5.58 µM | GI50 (SNB-19): 7.14 µM | TGI (SNB-19): > 100 µM | GI50 (SK-MEL-28): 16.4 µM | TGI (SK-MEL-28): > 100 µM | GI50 (UACC-257): 2.52 µM | LC50 (UACC-257): > 100 µM | TGI (UACC-257): > 100 µM | GI50 (OVCAR-3): 0.88 µM | LC50 (concentration killing 50% of cells) (OVCAR-3): > 100 µM | TGI (OVCAR-3): > 100 µM | GI50 (OVCAR-4): > 100 µM | LC50 (OVCAR-4): > 100 µM | TGI (OVCAR-4): > 100 µM | GI50 (OVCAR-5): 8.31 µM | LC50 (concentration causing 50% net cell kill) (OVCAR-5): > 100 µM | TGI (OVCAR-5): > 100 µM | GI50 (786-0): 3.93 µM | TGI (786-0): > 100 µM | CC50 (786-0; [4]): > 100 µM | GI50 (A498): 0.5 µM | LC50 (concentration giving 50% net cell kill) (A498): > 100 µM | TGI (A498): 3.2 µM | GI50 (CAKI-1): 1.29 µM | LC50 (50% lethal concentration) (CAKI-1): > 100 µM | TGI (CAKI-1): > 100 µM | GI50 (TK-10): 5.9 µM | LC50 (TK-10): > 100 µM | TGI (TK-10): > 100 µM | growth at 100 µM (NCI-H460 [3]): 24% | growth at 100 µM (SF-268): 58% | GI50 (CCRF-CEM): 3.52 µM | TGI (CCRF-CEM): 16.1 µM | GI50 (PC-3): 2.89 µM | LC50 (concentration killing 50% of cells) (PC-3): > 100 µM | TGI (PC-3): 40 µM | GI50 (DU-145): 5.22 µM | LC50 (concentration giving 50% net cell kill) (DU-145): > 100 µM | TGI (DU-145): > 100 µM | GI50 (MCF7): 5.8 µM | TGI (MCF7): > 100 µM | GI50 (MDA-MB-435): 0.32 µM | TGI (MDA-MB-435): 5.2 µM | GI50 (BT-549): 11.3 µM | TGI (BT-549): > 100 µM
